Sampled rows, rich in hits. Any-hit rate of the full collection: about 1.5%.
APJ antagonist – antagonists of human apelin receptor APJ, primary screen, CHO-K1 cells, beta-arrestin complementation, luminescence; 0.32% of 330,000 active; AID 2521, 2010; P35414; inhibition, % at 20 µM;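 active means inhibition above about 40% at 20 µM, limit read from the data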;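 further: cells challenged with 10 nM apelin-13 agonist together with compound; plate controls were apelin-13 plus DMSO wells for no effect and DMSO wells lacking apelin-13 for full effect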
APJ agonist – agonists of human apelin receptor APJ, primary screen, CHO-K1 cells, PathHunter beta-arrestin, luminescence. 0% DMSO wells, 100% apelin. activation, % at 20 µM. 0.11% of 330,000 active. AID 2520, 2010;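 active means activation more than six SD over the plate average, tested at 20 µM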;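 further: 0% = DMSO alone and 100% = apelin-13 at 10 nM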
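Assay system: CHO-K1 cells stably expressing ProLink-tagged human APJ and arrestin–beta-gal acceptor. Compound dosing: 20 µM single point, 1% DMSO. Times: 16-18 h seeding, 90 min dark compound exposure, 60 min detection. Detection: beta-gal luminescence. Evaluation: APJ–arrestin association signal. Controls: negative DMSO alone, positive Apelin-13 at 10 nM.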
CXCR6 block – CXCR6 receptor inhibitors, primary screen, cell-based, beta-arrestin, luminescence, CHO-K1 PathHunter, 1536-well | inhibition, % at 20 µM | 0.36% of 360,000 active | AID 602244, 2012; in the data active means inhibition above about 34%, passing the limit was not always enough;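 further: antagonist mode with CXCL16 agonist at 10 nM final; 0% = 10 nM CXCL16 with DMSO and 100% = unstimulated wells without agonist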
EBI2 antag – EBI2 receptor antagonists, beta-arrestin recruitment, primary screen, cell-based, luminescence, 7a,25-OHC stimulation, uHTS | G-protein coupled receptor 183 (Homo sapiens), P32249 | 7a,25-OHC stimulated | inhibition, % at 5 µM | 0.81% of 360,000 active; in the data active means inhibition above about 38%;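 further: enzyme fragment complementation signal reports receptor beta-arrestin coupling in cells; 0% = agonist plus DMSO wells and 100% = wells without agonist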
CCR6 antagonist – CCR6 receptor antagonists, primary screen, cell-based, CHO-K1, luminescence, beta-arrestin, uHTS; C-C chemokine receptor type 6 (Homo sapiens), P51684; inhibition, % at 20 µM; CHO-K1 CCR6 PathHunter beta-arrestin, CCL20-stimulated; 0.49% of 340,000 active;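 active means compounds whose inhibition of the agonist-driven luminescence signal at 20 µM reaches about 50%, limit read from the data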;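 further: cells stimulated with CCL20 at 14 nM final; plate controls were DMSO with CCL20 for no effect and DMSO without agonist for full effect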
Target sequence (P51684 whole entry, looked up): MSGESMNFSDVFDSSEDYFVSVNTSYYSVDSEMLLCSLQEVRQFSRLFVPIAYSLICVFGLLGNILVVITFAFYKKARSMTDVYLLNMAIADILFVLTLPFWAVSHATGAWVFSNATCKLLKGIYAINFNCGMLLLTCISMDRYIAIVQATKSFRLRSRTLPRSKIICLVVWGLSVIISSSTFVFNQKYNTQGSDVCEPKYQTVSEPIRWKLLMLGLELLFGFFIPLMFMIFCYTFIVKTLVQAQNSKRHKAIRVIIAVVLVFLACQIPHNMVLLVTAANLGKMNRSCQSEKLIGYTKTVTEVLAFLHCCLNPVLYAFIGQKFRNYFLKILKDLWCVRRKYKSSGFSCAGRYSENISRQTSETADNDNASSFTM
Numbers without * were called inactive; . = not tested or not shown.

SMILES | APJ antagonist | APJ agonist | CXCR6 block | EBI2 antag | CCR6 antagonist
Cc1ccc(S(=O)(=O)c2ccc([N+](=O)[O-])o2)cc1 | . | . | 97.3* | 31.4 | 103.1*
CCCNC(=O)C1(C)CCN(C(=O)c2cccc(C#N)c2)C1 (stereo unspecified) | . | . | -4.4 | -3.0 | .
CCC(C)N(C(=O)COC(=O)COc1c(C)cc(C)cc1C)C1CCS(=O)(=O)C1 (stereo unspecified) | 2.0 | 2.0 | -0.2 | -5.2 | 4.3
Cc1c(Cl)cccc1N1C(=O)C(N2C(=O)c3cccc([N+](=O)[O-])c3C2=O)C1c1cccs1 (stereo unspecified) | -9.0 | 0.3 | -5.6 | 48.1* | -36.7
COC(CNC(=O)c1ccc2c3c(onc13)-c1ccccc1C2=O)OC | -5.9 | 7.9 | 56.4* | 12.6 | .
N#Cc1nccnc1S(=O)(=O)c1cccs1 | 55.6* | -3.2 | . | . | 22.9
CN(CC(=O)Nc1ccccc1Br)C(=O)CN1CCN(Cc2cccc(Cl)c2)CC1 | -7.3 | 0.1 | 2.0 | 9.4 | 9.3
CCN(CC)c1ccc(C(=C2C=CC(=[N+](CC)CC)C=C2)c2ccccc2)cc1 | . | . | 102.8* | 31.9 | 116.7*
Cc1c(C=O)c2ccccc2n1CC(=O)NC(C)c1ccccc1 (stereo unspecified) | 2.5 | -1.5 | -3.1 | -3.4 | 23.9
CCN(CC)c1ccc2c(C)c(Cl)c(=O)oc2c1 | -3.4 | -1.2 | 1.0 | -3.2 | -2.9
COc1ccc(/C=C/c2nc3ccccc3n2Cc2ccccc2OC)cc1 | 21.1 | -4.3 | 6.6 | 54.7* | 11.9
O=c1c2ccccc2sn1-c1ccc(S(=O)(=O)N2CCCCC2)cc1 | -30.3 | 3.2 | -3.8 | 4.6 | 8.9
CCc1nnc(NC(=O)c2cccc(C(=O)Nc3nnc(CC)s3)n2)s1 | . | . | 51.8* | 26.6 | 73.2*
O=C(NCc1ccncc1)c1ccc(OCc2ccccc2)cc1 | . | . | -4.0 | 8.1 | -3.7
O=c1[nH]nc(CNc2ccc(C(F)(F)F)cc2)c2ccccc12 | 18.7 | 2.6 | -8.3 | 21.4 | 12.5
COc1cc(/C=C2/CCC/C(=C\c3cc(O)c(OC)c(Cl)c3)C2=O)cc(Cl)c1O | 37.8 | -8.3 | 26.1 | 23.8 | 73.8*
C=C(CN(C)C)C(=O)c1ccc2c(c1)OCO2 | . | . | 91.1* | 34.3 | 108.8*
CC1=NN(C(N)=S)C(=O)C1N=Nc1c(Cl)cc([N+](=O)[O-])cc1Cl (stereo unspecified) | 28.6 | -3.1 | 39.7* | 8.6 | 57.5*
COc1cc(/C=N/NC(=O)COc2cccc(F)c2)ccc1OS(=O)(=O)c1ccc(C)cc1 | -16.5 | 1.1 | 5.7 | 24.4 | 17.9
Cc1ccc(SCc2ccc(C(=O)N3CCCC3)cc2)cc1 | 9.7 | -1.0 | -10.9 | 2.6 | 17.2
O=S1(=O)c2ccccc2N=NN1Cc1ccc(Cl)c(Cl)c1 | -13.4 | 6.4 | . | . | .
O=C(CSc1n[nH]c(=O)n1C1CC1)Nc1ccccc1 | 6.1 | 2.3 | -3.5 | 12.8 | -9.2
COc1ccccc1C(=O)N/C(N)=N/c1nc2ccccc2o1 | 18.8 | -8.8 | 25.5 | 27.1 | 75.4*
Cc1nn(Cc2ccc(F)cc2)c(C)c1NC(=O)c1cnn2c1NC(c1cccs1)CC2C(F)(F)F (stereo unspecified) | -17.3 | 1.3 | 6.7 | 37.4* | -1.6
COc1ccccc1/C=C/c1ccc2cccc(O)c2n1 | 39.0 | -8.5 | 34.0 | 9.3 | 63.3*
SMILES | APJ antagonist | APJ agonist | CXCR6 block | EBI2 antag | CCR6 antagonist
COc1cc(/C=N/N=C2/C(=O)Nc3ccccc32)cc(OC)c1O | 33.9 | -6.4 | 9.2 | -25.7 | 60.8*
CC(=O)c1ccc(N2CCN(C(=O)COc3ccc4c(c3)CCC4)CC2)cc1 | 14.5 | -5.5 | -1.0 | 33.6 | 15.7
C=C(CN(C)C)C(=O)c1ccc(C)cc1C | . | . | 87.6* | 10.5 | 107.8*
COC(=O)C/C=C/[C@@H](C)[C@@H](/C=N/OC[C@@H](C)[C@H](OCc1ccccc1)C(C)C)NS(=O)(=O)c1ccc(C)cc1 | -2.6 | -2.9 | . | . | .
O=C(O)c1cc(O)c2c(c1)C(=O)c1cccc(O)c1C2=O | -1.5 | 12.9 | 48.4* | 5.2 | 78.9*
COc1ccc(-n2ccc(=O)c(C(=O)O)n2)c(OC)c1 | 16.8 | -2.5 | -0.5 | -6.7 | 7.3
O=C(N=Nc1c(O)[nH]c2ccc([N+](=O)[O-])cc12)c1ccccc1Cl | 25.1 | -8.7 | 16.5 | 4.2 | 29.2
CCOC(=O)c1ccc(N=c2sc(C(=O)OC)cc(=O)n2Cc2ccc3c(c2)OCO3)cc1 | 15.3 | -5.5 | 4.9 | 72.7* | 9.9

Screens deposited in PubChem BioAssay by Sanford-Burnham Center for Chemical Genomics.
